Data published in paper PMC10903085 (Neurotherapeutics, 2023).
“Also recorded” adds a separate entry of the source. Each block holds one compound with its values, some of them ahead of it.

How the values were obtained:
[1] = Metabolic stability in mouse liver microsomes; format: in vitro ADME
[2] = test system: primary rat neurons; assay: Modified MTT assay of Aβ toxicity in primary neurons; format: cell-based; conditions: compound 0.3, 3 or 15 μM, 90-min pretreatment, 2.5 μM Aβ, 24 h
[3] = Oral administration, brain and plasma concentrations; format: in vivo, mouse; conditions: male CD1 mice, PO 5 mg/kg, 1 h, 2 h, 4 h post-treatment
Summary of the method: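 Male CD1 mice received test compound orally at 5 mg/kg, formulated at 1 mg/mL in 10 % NMP, 60 % PEG400 and 30 % saline. Brain and plasma levels were measured by HPLC-MS at 1, 2 and 4 h after dosing, and the brain/plasma ratio was taken from these.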

[4] = test system: Tau-Fyn interaction; assay: Endogenous Tau-Fyn PLA in primary neurons; format: cell-based, rat; conditions: 24 h
Summary of the method: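 Rat hippocampal neurons (E19 Sprague-Dawley embryos) grown on coated coverslips to DIV20, treated with test compound or vehicle, and fixed in PFA 24 h later. Cells were permeabilised in 0.25 % Triton X-100 and blocked in 5 % NGS. Tau (1:1000) and Fyn (1:250) antibodies were applied overnight at 4 °C, then Duolink PLA was run. Thresholded puncta were counted from 5–7 images per coverslip and normalised to vehicle slides; analysis was blinded.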

[5] = test system: Tau; assay: Western blot of Tau levels in primary neurons; format: cell-based, rat; conditions: 15 μM, 24 h
Summary of the method: (§1)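 Rat primary neurons at DIV13 were treated with 15 μM test compound or vehicle for 24 h. They were lysed in Tris/NaCl/EDTA buffer containing SDS, Triton and deoxycholate. 5 μg protein (Bradford) was run on 4–12 % bis-tris/MOPS gels and blotted to PVDF. Blots were probed overnight at 4 °C for Fyn (1:1000), then GAPDH (1:5000), stripped and reprobed for Tau (1:10,000). Infrared detection was used, with densitometry.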

[6] = test system: Fyn; assay: Western blot of Fyn levels in primary neurons; format: cell-based, rat; conditions: 15 μM, 24 h
Summary of the method: as §1

[7] = test system: 97 kinases; assay: Eurofins DiscoverX ScanEDGE kinase panel; format: binding; conditions: 3 μM; activity defined as <35 % of control
[8] = biological target: Fyn (Homo sapiens, UniProt P06241); assay: Custom kinase panel for Fyn; format: binding; conditions: 3 μM; activity defined as <35 % of control
[9] = biological target: FynSH3 (Homo sapiens, UniProt P06241); assay: Isothermal titration calorimetry with FynSH3; format: binding; conditions: 25 °C
Summary of the method: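 Purified human FynSH3 from E. coli was dialysed at 4 °C into 20 mM Tris, 150 mM NaCl, pH 8.0, quantified by A280 and brought to 5 % DMSO. The cell held ~120 μM FynSH3 and the syringe 1 mM test compound. Sixteen 2.5 μL injections were made at 25 °C. Titrant-into-buffer heat was used as background, and data were fitted to a one-set-of-sites model.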

[10] = biological target: Tau-PxxP5/6 (Homo sapiens, UniProt P10636); assay: Isothermal titration calorimetry with Tau-PxxP5/6 peptide; format: binding; conditions: 25 °C
Summary of the method: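 Calorimetric titration at 25 °C in 5 % DMSO. About 120 μM Tau-PxxP5/6 peptide sat in the cell and 1 mM test compound in the syringe. Sixteen 2.5 μL injections were made. Mixing heat from titrant into buffer alone was used as background, and the normalised heat was fitted to a one-set-of-sites model.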

[11] = biological target: T1, Tau-FynSH3 interaction (Homo sapiens, UniProt P10636); assay: Tau-Flag PLA, Tau-FynSH3 in HEK-293 cells; format: cell-based; conditions: HEK293, read-out: Inhibition of Tau-FynSH3 interaction (PLA)
Summary of the method: (§2)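 HEK-293 cells on PDL/laminin coverslips in DMEM with 10 % FBS were co-transfected (Fugene) with 125 ng human 4R2N Tau-mKate2 and 500 ng GST-SH3-Flag plasmid for the relevant SH3 domain. After 24 h, test compound was added at 15 μM final, and cells were fixed 24 h later. PLA used Tau (1:1000) and Flag (1:1000) antibodies, with puncta quantified by thresholding.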

[12] = biological target: Tau-LckSH3 interaction (Homo sapiens, UniProt P10636); assay: Tau-Flag PLA, Tau-LckSH3 in HEK-293 cells; format: cell-based; conditions: 15 μM
Summary of the method: as §2

[13] = biological target: Tau-BIN1SH3 interaction (Homo sapiens, UniProt P10636); assay: Tau-Flag PLA, Tau-BIN1SH3 in HEK-293 cells; format: cell-based; conditions: 15 μM
Summary of the method: as §2

[14] = biological target: Tau-SrcSH3 interaction (Homo sapiens, UniProt P10636); assay: Tau-Flag PLA, Tau-SrcSH3 in HEK-293 cells; format: cell-based; conditions: 15 μM
Summary of the method: as §2

[15] = test system: Tau-tubulin interaction; assay: Tau-tubulin PLA in untransfected HEK-293 cells; format: cell-based, human; conditions: 15 μM, 24 h
Summary of the method: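 Untransfected HEK-293 cells were grown 48 h, then exposed to 15 μM test compound for 24 h and fixed. PLA for endogenous Tau–α-tubulin proximity used Tau (1:1000) and α-tubulin (1:2000) primary antibodies, with the permeabilisation, blocking, probe, ligation and amplification steps of the neuronal PLA.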

[16] = test system: primary neurons; assay: Multi-electrode array, Aβ-induced network hyperexcitability; format: cell-based, rat; conditions: 1 h pretreatment, 500 nM Aβ oligomers, 4 h
[17] = biological target: T1, Tau-FynSH3 interaction; assay: Tau-FynSH3 AlphaScreen; format: binding; conditions: left-hand phenyl ring removed
[18] = Phase IIa clinical trial, tolerable dose; cited from earlier work
[19] = test system: Sam68(PxxP)-FynSH3; conditions: cited from earlier work
[20] = test system: SFK; conditions: cited from earlier work

T1 sequence (P10636 1-441 isoform P10636-8): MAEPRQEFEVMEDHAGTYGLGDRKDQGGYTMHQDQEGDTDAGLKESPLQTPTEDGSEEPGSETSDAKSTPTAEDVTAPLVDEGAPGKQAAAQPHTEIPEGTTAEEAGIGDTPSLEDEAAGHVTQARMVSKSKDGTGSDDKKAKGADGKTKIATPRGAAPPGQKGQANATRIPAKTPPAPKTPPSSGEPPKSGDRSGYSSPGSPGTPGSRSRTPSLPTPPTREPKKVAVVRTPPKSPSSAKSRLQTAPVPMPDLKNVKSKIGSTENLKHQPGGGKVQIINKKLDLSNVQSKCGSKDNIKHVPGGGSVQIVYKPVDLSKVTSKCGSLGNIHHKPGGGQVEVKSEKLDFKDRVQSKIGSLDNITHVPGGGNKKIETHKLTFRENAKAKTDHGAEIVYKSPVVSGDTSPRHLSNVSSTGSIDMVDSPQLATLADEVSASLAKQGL
Sequence of Tau-SrcSH3 interaction (P10636 1-441 isoform P10636-8): as above
Sequence of Tau-LckSH3 interaction (P10636 1-441 isoform P10636-8): as above
Sequence of Tau-BIN1SH3 interaction (P10636 1-441 isoform P10636-8): as above
Sequence of Fyn (Homo sapiens, UniProt P06241) (P06241 whole entry): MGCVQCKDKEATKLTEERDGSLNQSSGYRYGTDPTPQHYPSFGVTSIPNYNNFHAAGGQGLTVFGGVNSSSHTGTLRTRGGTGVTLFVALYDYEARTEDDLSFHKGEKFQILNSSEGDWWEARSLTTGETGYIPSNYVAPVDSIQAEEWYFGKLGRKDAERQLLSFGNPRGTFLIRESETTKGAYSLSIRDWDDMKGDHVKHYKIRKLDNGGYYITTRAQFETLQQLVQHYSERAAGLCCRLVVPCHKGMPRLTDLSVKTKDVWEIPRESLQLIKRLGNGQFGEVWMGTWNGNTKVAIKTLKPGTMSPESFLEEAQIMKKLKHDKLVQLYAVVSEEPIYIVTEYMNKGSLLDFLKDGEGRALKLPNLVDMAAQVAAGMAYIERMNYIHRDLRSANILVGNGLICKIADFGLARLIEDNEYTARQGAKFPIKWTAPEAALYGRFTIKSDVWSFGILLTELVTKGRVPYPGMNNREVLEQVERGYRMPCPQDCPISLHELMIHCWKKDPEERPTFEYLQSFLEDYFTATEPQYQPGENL
Sequence of FynSH3 (P06241 82-143 limits assumed): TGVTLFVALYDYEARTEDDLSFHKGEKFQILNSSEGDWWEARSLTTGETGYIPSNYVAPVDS

- half-life [1]: 2.43 h
Compound: O=C(CN1C(=O)CSc2cc(F)ccc21)Nc1nnc(-c2ccccn2)[nH]1 [SRI-39210, 2-(7-fluoro-3-oxo-2,3-dihydro-4H-benzo[b][1,4]thiazin-4-yl)-N-(5-(pyridin-2-yl)-4H-1,2,4-triazol-3-yl)acetamide]
- Amelioration of Aβ toxicity in modified MTT assay [2]: inhibited Aβ toxicity
- Detection in plasma and brain after oral administration [3]: able to detect SRI-39210 in plasma, it did not cross the BBB and was not present in brain

Compound: O=C(CN1C(=O)CSc2cc(Cl)ccc21)Nc1nnc(-c2ccccn2)[nH]1 [SRI-39211, 2-(7-chloro-3-oxo-2,3-dihydro-4H-benzo[b][1,4]thiazin-4-yl)-N-(5-(pyridin-2-yl)-4H-1,2,4-triazol-3-yl)acetamide]
- Amelioration of Aβ toxicity in modified MTT assay [2]: inhibited Aβ toxicity

Compound: Cc1ccc2c(c1)SCC(=O)N2CC(=O)Nc1nnc(-c2ccccn2)[nH]1 [SRI-39488, 2-(7-methyl-3-oxo-2,3-dihydro-4H-benzo[b][1,4]thiazin-4-yl)-N-(5-(pyridin-2-yl)-4H-1,2,4-triazol-3-yl)acetamide]
- Amelioration of Aβ toxicity in modified MTT assay [2]: inhibited Aβ toxicity

- Detection in plasma and brain after oral administration [3]: detected in both plasma and brain
Compound: O=C(CN1CCSc2ccccc21)Nc1nnc(-c2ccccn2)[nH]1 [SRI-39669, 2-(2,3-dihydro-4H-benzo[b][1,4]thiazin-4-yl)-N-(5-(pyridin-2-yl)-4H-1,2,4-triazol-3-yl)acetamide]

Compound: O=C(CN1CCCc2ccccc21)Nc1nnc(-c2ccccn2)[nH]1 [SRI-42654, 2-(3,4-Dihydroquinolin-1(2H)-yl)-N-(5-(pyridin-2-yl)-4H-1,2,4-triazol-3-yl)acetamide]
- Amelioration of Aβ toxicity in modified MTT assay [2]: inhibited Aβ toxicity

- Detection in plasma and brain after oral administration [3]: observed in both plasma and brain
- Inhibition of any of the 97 kinases [7]: did not inhibit
- Inhibition of Fyn kinase [8]: did not inhibit
- Binding to FynSH3 by ITC [9]: did not bind FynSH3
- Interaction with Tau-PxxP5/6 peptide by ITC [10]: no interaction
- inhibition at 15 µM [11]: 37%
- Inhibition of Tau-LckSH3 interaction (PLA) [12]: strongly inhibited
- Inhibition of Tau-BIN1 SH3 interaction (PLA) [13]: moderately inhibited
- Inhibition of Tau-SrcSH3 interaction (PLA) [14]: did not significantly inhibit
Compound: O=C(CN1CCOc2ccccc21)Nc1nnc(-c2ccccn2)[nH]1 [SRI-42667, 2-(2,3-Dihydro-4H-benzo[b][1,4]oxazin-4-yl)-N-(5-(pyridin-2-yl)-4H-1,2,4-triazol-3-yl)acetamide]
- Amelioration of Aβ toxicity in modified MTT assay [2]: ameliorates Aβ toxicity; also recorded: inhibited Aβ toxicity
- Reduction of endogenous Tau-Fyn PLA ([4]; 3 μM): reduces endogenous Tau-Fyn PLA
- Reduction of endogenous Tau-Fyn PLA ([4]; 15 μM): reduces endogenous Tau-Fyn PLA
- Tau levels [5]: does not reduce
- Fyn levels [6]: does not reduce
- Inhibition of Tau-tubulin interaction (PLA) [15]: does not inhibit Tau-tubulin interaction
- Prevention of Aβ-induced network hyperexcitability (MEA) ([16]; 3 μM): prevented Aβ-induced network hyperexcitability
- Prevention of Aβ-induced network hyperexcitability (MEA) ([16]; 15 μM): prevented Aβ-induced network hyperexcitability

- Reduction of AlphaScreen activity relative to SRI-39669 [17]: 8–10 fold
Compound: O=C(CN1CCCCC1)Nc1nnc(-c2ccccn2)[nH]1 [SRI-43142, 2-(piperidin-1-yl)-N-(5-(pyridin-2-yl)-4H-1,2,4-triazol-3-yl)acetamide]

- Reduction of AlphaScreen activity relative to SRI-39669 [17]: 8–10 fold
Compound: O=C(CN1CCOCC1)Nc1nnc(-c2ccccn2)[nH]1 [SRI-43143, 2-Morpholino-N-(5-(pyridin-2-yl)-4H-1,2,4-triazol-3-yl)acetamide]

Compound: CN1CCN(CCOc2cc(OC3CCOCC3)c3c(Nc4c(Cl)ccc5c4OCO5)ncnc3c2)CC1 [saracatinib]
- Clinical benefit in AD [18]: no clinical benefit

Compound: UCS15A
- Inhibition of Sam68(PxxP)-FynSH3 interaction [19]: inhibited
- Inhibition of SFK kinase activity [20]: does not inhibit SFK kinase activity
